ChEMBL document CHEMBL3286259, “Synthesis and anticancer activity of some novel 5,6-fused hybrids of juglone based 1,4-naphthoquinones” (Eur J Med Chem, 2014)
Calls of active or inactive are those of the source. The rule behind the calls is not given here.

Tests used:
[1] = Cytotoxicity against human ME180 cells assessed as inhibition of cell viability after 48 hrs by MTT assay; format: functional, cell-based; settings: ME-180, 48 h
Summary of the method: (§1)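 Cells were counted by trypan blue exclusion, seeded at 1x10^4 cells per well, and exposed to a series of compound concentrations for 48 h at 37 °C in DMEM with 10% FBS. The medium was replaced with serum-free medium plus MTT (5 mg/ml reagent) for 4 h at 37 °C. Formazan was dissolved in DMSO for 10 min and A570 was read. IC50 came from a plot of % viability versus control against concentration.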

MDA-MB-231 = assay: Cytotoxicity against human MDA-MB-231 cells assessed as inhibition of cell viability after 48 hrs by MTT assay; format: functional, cell-based; settings: MDA-MB-231, 48 h; summary of the method: as §1
HT-29 = assay: Cytotoxicity against human HT-29 cells assessed as inhibition of cell viability after 48 hrs by MTT assay; format: functional, cell-based; settings: HT-29, 48 h; summary of the method: as §1
MCF7 = assay: Cytotoxicity against human MCF7 cells assessed as inhibition of cell viability after 48 hrs by MTT assay; format: functional, cell-based; settings: MCF7, 48 h; summary of the method: as §1
HeLa = assay: Cytotoxicity against human HeLa cells assessed as inhibition of cell viability after 48 hrs by MTT assay; format: functional, cell-based; summary of the method: as §1
PC-3 [2] = assay: Cytotoxicity against human PC3 cells assessed as inhibition of cell viability after 48 hrs by MTT assay; format: functional, cell-based; settings: PC-3, 48 h; summary of the method: as §1
[3] = Retardation factor of the compound using hexane/ethyl acetate at ratio of 3:1 as solvent system; format: physicochemical
MDA-MB-453 = assay: Cytotoxicity against human MDA-MB-453 cells assessed as inhibition of cell viability after 48 hrs by MTT assay; format: functional, cell-based; settings: MDA-MB-453, 48 h; summary of the method: as §1
PC-3 [4] = assay: Cell cycle arrest in human PC3 cells assessed as accumulation at S phase at 6 uM after 48 hrs by flow cytometry (reference value: 15.8%); format: functional
Summary of the method: (§2)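 Cells were plated at […] per well in six-well plates and treated for 48 h. They were harvested by trypsinization, washed twice in PBS, and fixed in 70% ice-cold ethanol at −20 °C for 3 h. Cells were then incubated with propidium iodide cell-cycle reagent at 37 °C for 30 min, and DNA content was measured by flow cytometry. PC-3 assays were run in duplicate.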

PC-3 [5] = assay: Ratio of etoposide IC50 to compound IC50 for human PC3 cells; format: functional
PC-3 [6] = assay: Cell cycle arrest in human PC3 cells assessed as accumulation at G2/M phase at 6 uM after 48 hrs by flow cytometry (reference value: 20.9%); format: functional; summary of the method: as §2
PC-3 [7] = assay: Cell cycle arrest in human PC3 cells assessed as accumulation at G0/G1 phase at 3 uM after 48 hrs by flow cytometry (reference value: 55%); format: functional; summary of the method: as §2
PC-3 [8] = assay: Cell cycle arrest in human PC3 cells assessed as accumulation at S phase at 3 uM after 48 hrs by flow cytometry (reference value: 15.8%); format: functional; summary of the method: as §2
PC-3 [9] = assay: Cell cycle arrest in human PC3 cells assessed as increase in accumulation at G2/M phase at 3 to 6 uM after 48 hrs by flow cytometry relative to control; format: functional; summary of the method: as §2
PC-3 [10] = assay: Cell cycle arrest in human PC3 cells assessed as accumulation at G2/M phase at 3 uM after 48 hrs by flow cytometry (reference value: 20.9%); format: functional; summary of the method: as §2
PC-3 [11] = assay: Induction of morphological changes in human PC3 cells assessed as early apoptosis by measuring condensed chromatin, cell membrane blebbing, destructive fragmentation of nuclei at 3 uM after 48 hrs by acridine orange/ethidium bromide staining based fluorescence microscopy; format: functional
Summary of the method: (§3)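 Cells were seeded at 1×10^6 per well in 6-well plates and treated for 48 h. After a PBS wash they were stained with a 1:1 acridine orange/ethidium bromide mix for 5 min in the dark, washed again, and imaged by inverted fluorescence microscopy at 200X. Two thousand cells were counted and scored as viable, early apoptotic, late apoptotic or necrotic, expressed as %.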

PC-3 [12] = assay: Induction of morphological changes in human PC3 cells assessed as late apoptosis/necrosis at 6 uM after 48 hrs by acridine orange/ethidium bromide staining based fluorescence microscopy; format: functional, cell-based; summary of the method: as §3
[13] = Retardation factor of the compound using hexane/ethyl acetate at ratio of 1.8:1 as solvent system; format: physicochemical
PC-3 [14] = assay: Cell cycle arrest in human PC3 cells assessed as accumulation at G0/G1 phase at 6 uM after 48 hrs by flow cytometry (reference value: 55%); format: functional; summary of the method: as §2

| SMILES | Rf [3] | Rf [13] | IC50 [1] [µM] | IC50 (MDA-MB-231) [µM] | IC50 (HT-29) [µM] | IC50 (MCF7) [µM] | IC50 (HeLa) [µM] | IC50 (PC-3 [2]) [µM] | IC50 (MDA-MB-453) [µM] | Activity (PC-3 [4]) [%] | Ratio IC50 (PC-3 [5]) | Activity (PC-3 [6]) [%] | Activity (PC-3 [7]) [%] | Activity (PC-3 [8]) [%] | fold change (FC) (PC-3 [9]) | Activity (PC-3 [10]) [%] | Activity (PC-3 [11]) | Activity (PC-3 [12]) | Activity (PC-3 [14]) [%] |
| --- | --- | --- | --- | --- | --- | --- | --- | --- | --- | --- | --- | --- | --- | --- | --- | --- | --- | --- | --- |
| COc1cccc2c1C(=O)c1c(O)c3c(c(O)c1C2=O)C[C@@](O)(C(=O)CO)C[C@@H]3O[C@H]1C[C@H](N)[C@H](O)[C@H](C)O1 [DOXORUBICIN] |  |  | 0.39 |  |  |  |  |  |  |  |  |  |  |  |  |  |  |  |  |
| CC1=CC(=O)c2c(ccc3cc(C)oc23)C1=O | 0.43 |  | 44.1 | 44 | 60.1 | 28.8 | 55.2 | 31.1 | 32.6 |  |  |  |  |  |  |  |  |  |  |
| COc1cc([C@@H]2c3cc4c(cc3[C@@H](O[C@@H]3O[C@@H]5CO[C@@H](C)O[C@H]5[C@H](O)[C@H]3O)[C@H]3COC(=O)[C@H]23)OCO4)cc(OC)c1O [ETOPOSIDE] |  |  | 8.9 |  |  |  | 4.71 |  | 12.5 |  |  |  |  |  |  |  |  |  |  |
| CC1=CC(=O)c2c(ccc3c2OC(CI)C3)C1=O (centres undefined) |  | 0.38 | 31.2 | 33.2 | 48.4 | 33.8 | 16.2 | 26.8 | 21.6 |  |  |  |  |  |  |  |  |  |  |

Continued, in another order:

| Rf [3] | Rf [13] | SMILES | IC50 [1] [µM] | IC50 (MDA-MB-231) [µM] | IC50 (HT-29) [µM] | IC50 (MCF7) [µM] | IC50 (HeLa) [µM] | IC50 (PC-3 [2]) [µM] | IC50 (MDA-MB-453) [µM] | Activity (PC-3 [4]) [%] | Ratio IC50 (PC-3 [5]) | Activity (PC-3 [6]) [%] | Activity (PC-3 [7]) [%] | Activity (PC-3 [8]) [%] | fold change (FC) (PC-3 [9]) | Activity (PC-3 [10]) [%] | Activity (PC-3 [11]) | Activity (PC-3 [12]) | Activity (PC-3 [14]) [%] |
| --- | --- | --- | --- | --- | --- | --- | --- | --- | --- | --- | --- | --- | --- | --- | --- | --- | --- | --- | --- |
|  | 0.38 | O=C1C=CC(=O)c2c1ccc1c2OCC=C1 | 45.5 | 45.6 | 27.8 | 23.2 | 59.6 | 5.7 | 37.2 | 12.3 | 2.5 | 32 | 45.3 | 15.4 | 1.6 | 30.8 | Active | Active | 46.7 |
|  | 0.48 | O=C1C=CC(=O)c2c1ccc1c2OC(CI)C1 (centres undefined) | 9.4 | 29.2 | 31.3 | 13.4 | 27.4 | 12.7 | 20.8 |  |  |  |  |  |  |  |  |  |  |
| 0.42 |  | Cc1cc2ccc3c(c2o1)C(=O)C=CC3=O | 15 | 38.9 | 57.9 | 24.3 | 51.2 | 18.2 | 25.2 |  |  |  |  |  |  |  |  |  |  |
